# Assays:
# [1] = target: Potassium-transporting ATPase (Rattus norvegicus) (UniProt P09626+P18598); assay: Inhibition of pentagastrin-stimulated gastric acid secretion at a single dose of 10 umol/kg.; format: functional; conditions: Stomach
# How it was run: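 Anesthetized, lumen-perfused rats were given pentagastrin to stimulate gastric acid secretion, and compounds were given iv. The value is an ED50 (µmol/kg iv) with 95% confidence limits, or percent inhibition ± SEM at a single 10 µmol/kg iv dose.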
# [2] = target: Potassium-transporting ATPase (Sus scrofa, UniProt P19156); assay: Inhibition of K+ -stimulated gastric ATPase activity was measured using lyophilized gastric vesicles at pH 7; format: tissue-based, Stomach
# How it was run: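 K+-stimulated ATPase activity was measured in lyophilized (permeabilized) gastric vesicles at pH 7. The value is an IC50, or percent inhibition at the stated concentration where no IC50 could be determined.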
# Potassium-transporting ATPase, sequence (P18434 whole entry): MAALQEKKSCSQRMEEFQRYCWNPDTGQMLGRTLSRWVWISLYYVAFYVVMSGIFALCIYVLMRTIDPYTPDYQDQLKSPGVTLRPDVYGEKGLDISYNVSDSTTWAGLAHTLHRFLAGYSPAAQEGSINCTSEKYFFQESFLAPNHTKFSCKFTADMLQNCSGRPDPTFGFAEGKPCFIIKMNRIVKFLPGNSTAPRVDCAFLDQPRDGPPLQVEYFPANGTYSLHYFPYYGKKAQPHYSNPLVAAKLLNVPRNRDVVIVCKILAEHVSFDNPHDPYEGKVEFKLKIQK
# Potassium-transporting ATPase, sequence (P19156 whole entry): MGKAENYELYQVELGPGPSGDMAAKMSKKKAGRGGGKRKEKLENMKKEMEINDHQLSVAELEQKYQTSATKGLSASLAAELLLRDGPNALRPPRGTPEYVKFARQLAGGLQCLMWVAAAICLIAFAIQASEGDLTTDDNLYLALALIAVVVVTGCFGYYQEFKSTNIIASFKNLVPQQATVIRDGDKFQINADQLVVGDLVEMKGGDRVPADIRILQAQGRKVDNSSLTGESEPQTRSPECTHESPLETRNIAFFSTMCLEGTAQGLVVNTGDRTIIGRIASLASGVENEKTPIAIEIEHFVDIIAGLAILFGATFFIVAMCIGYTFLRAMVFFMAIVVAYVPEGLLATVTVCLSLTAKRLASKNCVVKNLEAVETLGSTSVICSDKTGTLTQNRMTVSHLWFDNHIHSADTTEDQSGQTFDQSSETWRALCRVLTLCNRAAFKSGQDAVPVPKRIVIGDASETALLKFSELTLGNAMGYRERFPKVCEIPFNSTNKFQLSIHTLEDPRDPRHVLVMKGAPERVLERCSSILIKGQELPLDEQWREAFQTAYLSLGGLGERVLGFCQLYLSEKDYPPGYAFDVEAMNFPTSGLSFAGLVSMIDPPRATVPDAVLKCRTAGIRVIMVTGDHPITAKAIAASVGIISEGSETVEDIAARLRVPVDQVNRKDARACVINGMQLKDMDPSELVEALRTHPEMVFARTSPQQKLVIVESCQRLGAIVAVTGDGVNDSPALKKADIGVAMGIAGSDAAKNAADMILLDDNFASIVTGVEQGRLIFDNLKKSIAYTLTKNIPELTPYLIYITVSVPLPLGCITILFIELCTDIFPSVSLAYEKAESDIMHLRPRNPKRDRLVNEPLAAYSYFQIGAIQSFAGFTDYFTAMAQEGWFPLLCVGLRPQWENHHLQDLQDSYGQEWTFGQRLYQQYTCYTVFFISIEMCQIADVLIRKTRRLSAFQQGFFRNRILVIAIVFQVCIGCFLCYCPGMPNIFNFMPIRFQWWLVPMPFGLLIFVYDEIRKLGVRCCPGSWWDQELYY
SMILES,inhibition [1] [%],IC50 [2] [nM]
CCCC(=O)c1cnc2c(O)cccc2c1Nc1ccccc1C,39,3300
CCCC(=O)c1cnc2c(OC)cccc2c1Nc1ccc(N(C)C)cc1C,20,2320
COCCOc1cccc2c(Nc3ccc(F)cc3C)c(C(=O)C(C)C)cnc12,57,1700
CCCC(=O)c1cnc2c(OCCCC(N)=O)cccc2c1Nc1c(C)cccc1C,72,2200
CCCC(=O)c1cnc2ccc(O)cc2c1Nc1ccc(O)cc1C,51,71
CCCC(=O)c1cnc2c(OC)cccc2c1Nc1c(OC)cc(OC)cc1OC,24,4600
CCCC(=O)c1cnc2c(OC)cccc2c1Nc1ccc(NS(C)(=O)=O)cc1C,,45000
CCCC(=O)c1cnc2c(OC)cccc2c1Nc1ccc(C)cc1C,59,4300
CCCC(=O)c1cnc2c(OCCCN3CCCC3)cccc2c1Nc1ccccc1C,31,510
CCCC(=O)c1cnc2c(OCCCc3c[nH]cn3)cccc2c1Nc1c(C)cccc1C,40,
CCCC(=O)c1cnc2c(C(O)CN3CCOCC3)cccc2c1Nc1ccccc1C (stereo not drawn),4,
CCCC(=O)c1c(C)nc2ccccc2c1Nc1ccccc1C,,34000
CCCC(=O)c1cnc2c(NCCCN3CCOCC3)cccc2c1Nc1ccccc1C,47,2400
CCCC(=O)c1cnc2c(C3OC3CO)cccc2c1Nc1ccccc1C (stereo in doubt; 29b) [listing 2 of 2 here],,3100
CCCC(=O)c1cnc2c(OCCCC(=O)OCC)cccc2c1Nc1ccccc1C,52,1600
Cc1cc(F)ccc1Nc1c(C(=O)C(C)C)cnc2c(O)cccc12,20,2700

SMILES,inhibition [1] [%],IC50 [2] [nM]
CCCC(=O)c1cnc2c(OC)cccc2c1Nc1cc(C)cc(C)c1,39,11300
CCCC(=O)c1cnc2c(OC)cccc2c1Nc1ccccc1CO,33,
CCCC(=O)c1cnc2c(OCCCc3cnc[nH]3)cccc2c1Nc1c(C)cccc1C,,600
CCCC(=O)c1cnc2c(OC)cccc2c1Nc1ccc(NC(C)=O)cc1C,,12000
CCCC(=O)c1cnc2c(NCCc3cnc[nH]3)cccc2c1Nc1ccccc1C,,1400
CCCC(=O)c1cnc2c(C)cccc2c1Nc1ccccc1Cl,,6300
CCCC(=O)c1cnc2c(OC)cccc2c1Nc1ccc(O)cc1,39,670
CCCC(=O)c1cnc2c(Oc3ccnc(Cl)c3)cccc2c1Nc1ccccc1C,33,6900
CCCC(=O)c1cnc2c(N)cccc2c1Nc1c(C)cccc1C,57,5800
CCCC(=O)c1cnc2c(OC)cccc2c1Nc1ccc(OC)cc1OC,53,2100
CCC(=O)c1cnc2c(OCCCNc3nccs3)cccc2c1Nc1c(C)cccc1C,48,1700
CCCC(=O)c1cnc2c(OCCO)cccc2c1Nc1ccc(O)cc1C,70,210
CCCC(=O)c1cnc2ccc(OC)cc2c1Nc1ccccc1C,59,7000
CCCC(=O)c1cnc2c(OC)cccc2c1Nc1ccccc1COC,43,
CCCC(=O)c1cnc2c(OCCCC(=O)NC(C)(C)CO)cccc2c1Nc1c(C)cccc1C,61,2800

# Results, then the compound that gave them:
inhibition [1] [%],IC50 [2] [nM],SMILES
49,900,CCCC(=O)c1cnc2c(OCCCNc3ccccn3)cccc2c1Nc1c(C)cccc1C
41,1300,CCCC(=O)c1cnc2c(OC)cccc2c1Nc1ccccc1O
31,36000,CCCC(=O)c1cnc2c(C3COCO3)cccc2c1Nc1ccccc1C (stereo not drawn)
48,1900,CCC(=O)c1cnc2c(O)cccc2c1Nc1ccc(F)cc1C
45,860,CCC(=O)c1cnc2c(O)cccc2c1Nc1ccccc1C
49,6600,CCCC(=O)c1cnc2c(COC(=O)NC)cccc2c1Nc1ccccc1C
59,6000,CCCC(=O)c1cnc2c(N)cccc2c1Nc1ccccc1C
37,1500,CCCC(=O)c1cnc2c(C(C)=O)cccc2c1Nc1ccccc1C
52,,CCCC(=O)c1cnc2c(C3OC3CO)cccc2c1Nc1ccccc1C (stereo in doubt; 29b) [listing 1 of 2 here]
54,2100,CCCC(=O)c1cnc2c(OC)cc(O)cc2c1Nc1ccc(F)cc1C
44,550,CCCC(=O)c1cnc2c(C(C)=O)cccc2c1Nc1ccc(O)cc1C
52,740,CCCC(=O)c1cnc2c(OCCCN(C)CCCc3ccccc3)cccc2c1Nc1ccccc1C
50,2800,CCCC(=O)c1cnc2c(OC)cccc2c1Nc1c(C)cc(O)c(O)c1C
58,240,CCCC(=O)c1cnc2ccc(O)cc2c1Nc1ccccc1C
33,7600,CCCC(=O)c1cnc2c(O)cccc2c1Nc1ccc(F)cc1C
15,1500,CCCC(=O)c1cnc2c(OC)cccc2c1Nc1ccc(N)cc1C
56,,CCCC(=O)c1cnc2c(C3OC3CO)cccc2c1Nc1ccccc1C (stereo in doubt; 29a)
44,6000,CCCC(=O)c1cnc2c(OC)cccc2c1Nc1cccc(CO)c1C
46,2600,CCCC(=O)c1cnc2c(OCCCC(=O)Nc3ccncc3)cccc2c1Nc1ccccc1C

inhibition [1] [%],IC50 [2] [nM],SMILES
56,1200,CCCC(=O)c1cnc2cc(O)ccc2c1Nc1ccccc1C
22,520,CCCC(=O)c1cnc2c(OCCN(C)C)cccc2c1Nc1ccccc1C
24,7200,CCCC(=O)c1cnc2c(CC(=O)O)cccc2c1Nc1ccccc1C
39,650,CCCC(=O)c1cnc2c(OCCCN(C)Cc3ccccc3)cccc2c1Nc1ccccc1C
,18400,CCCC(=O)c1cnc2c(COC(=O)CC)cccc2c1Nc1ccccc1C
39,1900,CCCC(=O)c1cnc2c(C(N)=O)cccc2c1Nc1ccccc1C
49,,CCCC(=O)c1cnc2c(OCCOCCO)cccc2c1Nc1ccc(F)cc1C
50,1400,CCCC(=O)c1cnc2c(OCCCc3nc4ccccc4[nH]3)cccc2c1Nc1c(C)cccc1C
35,160,CCCC(=O)c1cnc2ccc(N)cc2c1Nc1c(C)cccc1C
48,890,CCCC(=O)c1cnc2c(OCCCN3CCOCC3)cccc2c1Nc1ccccc1C
,34000,CCCC(=O)c1cnc2c(OC)cccc2c1Nc1ccc(OCCCn2ccnc2)cc1C
37,,CCCC(=O)c1cnc2c(OCCCN(C)C)cccc2c1Nc1ccc(F)cc1C
55,,CCCC(=O)c1cnc2c(CO)cccc2c1Nc1ccc(F)cc1C
25,,CCCC(=O)c1cnc2c(OC)cccc2c1Nc1cc(CO)ccc1C
31,,CCCC(=O)c1cnc2c(NCCc3c[nH]cn3)cccc2c1Nc1ccccc1C
51,,CCCC(=O)c1cnc2c(OC)cccc2c1Nc1c(C)cc2c(c1C)OCO2
11,,CCCC(=O)c1cnc2c(C(O)CN(C)C)cccc2c1Nc1ccccc1C (stereo not drawn)
46,,CCCC(=O)c1cnc2ccc(CO)cc2c1Nc1ccccc1C
